The source of these data is ChEMBL document CHEMBL1136692, “Pharmacokinetic optimization of 3-amino-6-chloropyrazinone acetamide thrombin inhibitors. Implementation of P3 pyridine N-oxides to deliver an orally bioavailable series containing P1 N-benzylamides” (Bioorg Med Chem Lett, 2003).

The nature of series [1]: Partition coefficient (logP) of the compound. The format is physicochemical. The note with it: octanol/water.
Series [2] is described as follows: t1/2 in dog. The format is ADME, organism-based, Canis lupus familiaris. The note with it: in vivo. The gist of the method:
(§1)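 Dog pharmacokinetics after oral dosing at 1 mg/kg, or at 0.7 or 0.5 mg/kg where footnoted. Cmax (µM) and oral half-life (h) from plasma levels.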

Series [3] in a line: Maximum plasma concentration (Cmax) in dog at a dose of […] mg/kg. The format is ADME, organism-based, Canis lupus familiaris.
A further series has as its target Prothrombin (Homo sapiens, UniProt P00734). Kind of series: Inhibitory activity against human thrombin.
For series [4], the species on record is Homo sapiens. The series can be described thus: Concentration required to double the activated partial thromboplastin time (aPPT) in human plasma. Type of series: functional, cell-free. The gist of the method: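 Anticoagulant assay in human plasma. The value is the concentration of inhibitor that doubles the activated partial thromboplastin time (2×aPTT).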

Series [5] is filed under the species Homo sapiens. The series can be described thus: Human microsome stabilities are reported as the ratio of the % remaining after a 1 hr incubation versus the internal standard thrombin inhibitor. The format is functional. On the set-up: unit not given here.
Series [6] in a line: Maximum plasma concentration (Cmax) in dog at a dose of 1 mg/kg. Type of series: ADME, organism-based, Canis lupus familiaris. Details: dose 1 mg/kg; call rule not given here. The procedure, abridged: as §1

pKi: −log10 of the molar value.

For orientation: logP means the decadic logarithm of the partition coefficient of the neutral form, usually between octanol and water. One may read the half-life as the time in which the quantity being followed falls by half. The term Cmax denotes the maximum level reached in the sampled fluid or tissue. One may read the pKi as the negative decadic logarithm of the Ki, by convention in mol/L. In series [1], `O=C(Cn1c(Cl)cnc(NCC(F)(F)c2cccc[n+]2[O-])c1=O)NCc1c(F)cccc1C(F)(F)F` yielded a logP of 1.89. The compound also gave a half-life in series [2] of 2.4 h. The highest concentration (Cmax) in series [3] (0.7 mg/kg) was 70 nM. The compound further had a pKi at Prothrombin of 8.89. The same compound returned a Concentration in the series filed under Homo sapiens [4] of 0.88 µM. Also, in the series listed under Homo sapiens [5], the Ratio came out at 0.
As to `O=C(Cn1c(Cl)cnc(NCC(F)(F)c2cccc[n+]2[O-])c1=O)NCc1ccccc1C(F)(F)F`, the lipophilicity (logP) in series [1] amounted to 2.24. Moreover, the half-life in series [2] is 3.7 h. Besides, the peak concentration (Cmax) in series [3] (0.5 mg/kg) was 1430 nM. Further, the pKi at Prothrombin was 8.44. Moreover, the Concentration in the series filed under Homo sapiens [4] worked out at 0.93 µM. Further, the Ratio in the series filed under Homo sapiens [5] came out at 0.05.
In the case of `O=C(Cn1c(Cl)cnc(NCC(F)(F)c2cccc[n+]2[O-])c1=O)NCc1cc(Cl)ccc1Cl`, the logP in series [1] turned out to be 2.61. The compound further showed a half-life in series [2] of 2.1 h. The same compound had a maximum concentration (Cmax) in series [6] of 110 nM. For the same compound, the pKi on Prothrombin is 10.06. Also, the Concentration in the series filed under Homo sapiens [4] came to 0.39 µM. In addition, the Ratio in the series filed under Homo sapiens [5] was 1.04.
Take `O=C(Cn1c(Cl)cnc(NCC(F)(F)c2cccc[n+]2[O-])c1=O)NCc1ccccc1`: in series [1], the logP came to 1.23. In series [2], this compound had a half-life of 6.3 h. In series [6], the highest concentration (Cmax) came out at 3200 nM. On Prothrombin, this compound gave a negative logarithm of the Ki (pKi) of 8.15. The Concentration in the series filed under Homo sapiens [4] is 0.94 µM. Moreover, the Ratio in the series listed under Homo sapiens [5] came out at 1.3.
In series [1], `O=C(Cn1c(Cl)cnc(NCC(F)(F)c2cccc[n+]2[O-])c1=O)NCc1c(F)cccc1F` had a log partition coefficient (logP) of 1.23. Also, the half-life in series [2] is 6.2 h. The maximum concentration (Cmax) in series [6] amounted to 210 nM. Moreover, the pKi on Prothrombin was 9.07. The same compound came in with a Concentration in the series listed under Homo sapiens [4] of 0.33 µM. Further, the Ratio in the series filed under Homo sapiens [5] was 3.4.
Turning to `O=C(Cn1c(Cl)cnc(NCC(F)(F)c2cccc[n+]2[O-])c1=O)NCc1cccc(OC(F)F)c1`, the logP in series [1] was determined as 1.73. In series [2], this compound had a half-life of 4.8 h. In addition, in series [6], the peak concentration (Cmax) is 120 nM. On Prothrombin, this compound showed a negative-log Ki (pKi) of 8.15. Further, the Concentration in the series listed under Homo sapiens [4] worked out at 0.97 µM. The Ratio in the series listed under Homo sapiens [5] is 0.54.
With `O=C(Cn1c(Cl)cnc(NCC(F)(F)c2cccc[n+]2[O-])c1=O)NCc1ccc(F)c(Cl)c1`, the logP in series [1] was 1.98. In addition, the half-life in series [2] was 2.4 h. This compound also showed a peak concentration (Cmax) in series [6] of 420 nM. The compound further had a pKi on Prothrombin of 8.44. In the series filed under Homo sapiens [4], this compound came in with a Concentration of 0.78 µM. Further, the Ratio in the series listed under Homo sapiens [5] is 0.
Take `O=C(Cn1c(Cl)cnc(NCC(F)(F)c2cccc[n+]2[O-])c1=O)NCc1cccc(Cl)c1Cl`: the logP in series [1] was 2.14. The compound further had a half-life in series [2] of 2.5 h. Moreover, the peak concentration (Cmax) in series [6] is 290 nM. Further, at Prothrombin, the pKi is 8.70. The Concentration in the series listed under Homo sapiens [4] was found to be 0.88 µM. The Ratio in the series filed under Homo sapiens [5] was found to be 0.39.
Regarding `O=C(Cn1c(Cl)cnc(NCC(F)(F)c2cccc[n+]2[O-])c1=O)NCc1cccc(Br)c1`, the logP in series [1] was 2.11. Further, the half-life in series [2] is 3.6 h. The highest concentration (Cmax) in series [6] was 1010 nM. At Prothrombin, the pKi is 9.72. In addition, the Concentration in the series listed under Homo sapiens [4] was determined as 0.28 µM. Further, the Ratio in the series filed under Homo sapiens [5] is 0.14.
Consider `O=C(Cn1c(Cl)cnc(NCC(F)(F)c2cccc[n+]2[O-])c1=O)NCc1ccccc1OC(F)F`, for which the logP in series [1] is 1.63. Further, in series [2], the half-life is 2.8 h. The same compound showed a Cmax in series [6] of 2030 nM. For the same compound, the pKi at Prothrombin is 8.52. This compound displayed a Concentration in the series filed under Homo sapiens [4] of 0.69 µM. Further, the Ratio in the series filed under Homo sapiens [5] is 0.
Consider `O=C(Cn1c(Cl)cnc(NCC(F)(F)c2cccc[n+]2[O-])c1=O)NCc1cccc(Cl)c1`, for which the logP entry in series [1] is “Not Active”. In series [2], this compound had a half-life of 2.6 h. Also, the peak level in series [3] (0.5 mg/kg) (Cmax) was 1910 nM. At Prothrombin, the pKi is 9.59. In the series listed under Homo sapiens [4], this compound returned a Concentration of 0.23 µM. Moreover, the Ratio in the series filed under Homo sapiens [5] stood at 0.
`Cc1cccc(CNC(=O)Cn2c(Cl)cnc(NCC(F)(F)c3cccc[n+]3[O-])c2=O)c1` returned a logP in series [1] of 1.81. The half-life in series [2] was 1.1 h. In series [6], this compound showed a Cmax of 2190 nM. The compound also showed a pKi on Prothrombin of 9.10. In addition, in the series listed under Homo sapiens [4], the Concentration stood at 0.3 µM. Also, the Ratio in the series listed under Homo sapiens [5] came out at 0.58.
Regarding `O=C(Cn1c(Cl)cnc(NCC(F)(F)c2cccc[n+]2[O-])c1=O)NCc1cc(F)ccc1F`, the logP result in series [1] is “Not Active”. This compound also gave a half-life in series [2] of 3.9 h. The compound also registered a Cmax in series [6] of 2290 nM. At Prothrombin, the pKi was 8.62. Besides, in the series listed under Homo sapiens [4], the Concentration was 0.43 µM. For the same compound, the Ratio in the series listed under Homo sapiens [5] turned out to be 0.05.
`CCOc1ccccc1CNC(=O)Cn1c(Cl)cnc(NCC(F)(F)c2cccc[n+]2[O-])c1=O`: the logP in series [1] worked out at 1.91. The half-life in series [2] is 1.2 h. In series [6], this compound registered a Cmax of 770 nM. Further, the negative logarithm of the Ki (pKi) at Prothrombin is 8.28. The compound also came in with a Concentration in the series listed under Homo sapiens [4] of 0.87 µM. In the series filed under Homo sapiens [5], the Ratio was determined as 0.08.
Consider `O=C(Cn1c(Cl)cnc(NCC(F)(F)c2cccc[n+]2[O-])c1=O)NCc1cc(Cl)ccc1F`, for which, in series [1], the logP result is “Not Active”. Also, the half-life in series [2] was 2.1 h. Moreover, the Cmax in series [6] came to 480 nM. Moreover, the pKi on Prothrombin is 9.80. The Concentration in the series filed under Homo sapiens [4] is 0.31 µM. Besides, the Ratio in the series filed under Homo sapiens [5] was found to be 0.
With `O=C(Cn1c(Cl)cnc(NCC(F)(F)c2cccc[n+]2[O-])c1=O)NCc1ccccc1OCC(F)(F)F`, in series [1], the logP turned out to be 1.93. In series [2], this compound gave a half-life of 2.5 h. In addition, the peak concentration (Cmax) in series [6] worked out at 2290 nM. In addition, the negative-log Ki (pKi) at Prothrombin was 8.74. In addition, the Concentration in the series listed under Homo sapiens [4] was 0.58 µM. Also, in the series listed under Homo sapiens [5], the Ratio is 0.
Consider `Cc1ccccc1CNC(=O)Cn1c(Cl)cnc(NCC(F)(F)c2cccc[n+]2[O-])c1=O`, for which the logP in series [1] was 1.74. In addition, the half-life in series [2] was 3.6 h. The same compound came in with a maximum concentration (Cmax) in series [6] of 1760 nM. The compound also gave a Concentration in the series filed under Homo sapiens [4] of 0.77 µM.
The compound `O=C(Cn1c(Cl)cnc(NCC(F)(F)c2cccc[n+]2[O-])c1=O)NCc1c(F)ccc(F)c1F` showed a logP in series [1] of 1.42. The compound also had a half-life in series [2] of 3.5 h. Moreover, the concentration in series [6] peaked (Cmax) at 1510 nM. The compound further had a pKi on Prothrombin of 8.96. In the series filed under Homo sapiens [4], this compound yielded a Concentration of 0.31 µM. Moreover, the Ratio in the series listed under Homo sapiens [5] is 0.04.
Consider `O=C(Cn1c(Cl)cnc(NCC(F)(F)c2cccc[n+]2[O-])c1=O)NCc1ccccc1OC(F)(F)F`, for which the logP in series [1] was 2.34. This compound also had a half-life in series [2] of 3 h. In series [6], this compound yielded a peak concentration (Cmax) of 1670 nM. Further, the negative logarithm of the Ki (pKi) on Prothrombin was 8.62. For the same compound, the Concentration in the series listed under Homo sapiens [4] came to 0.81 µM. In the series listed under Homo sapiens [5], the Ratio turned out to be 0.
`O=C(Cn1c(Cl)cnc(NCC(F)(F)c2cccc[n+]2[O-])c1=O)NCc1cc(F)ccc1C(F)(F)F`: in series [1], the logP was 1.99. Besides, the half-life in series [2] was 2.8 h. Moreover, the peak concentration (Cmax) in series [6] is 990 nM. The pKi on Prothrombin was 8.77. The Concentration in the series filed under Homo sapiens [4] was determined as 0.63 µM. Also, the Ratio in the series listed under Homo sapiens [5] is 0.
`O=C(Cn1c(Cl)cnc(NCC(F)(F)c2ccccn2)c1=O)NCc1ccccc1F` yielded a Cmax in series [6] of 17 nM. In addition, the pKi at Prothrombin is 8.32. The compound further returned a Concentration in the series listed under Homo sapiens [4] of 1.24 µM.
`O=C(Cn1c(Cl)cnc(NCC(F)(F)c2cccc[n+]2[O-])c1=O)NCc1ccccc1Cl` came in with a logP in series [1] of 1.89. Further, the half-life in series [2] was 2.9 h. Further, the Cmax in series [6] came out at 700 nM. For the same compound, the pKi at Prothrombin is 8.60. Further, in the series filed under Homo sapiens [4], the Concentration worked out at 0.54 µM. The Ratio in the series listed under Homo sapiens [5] amounted to 0.15.
In turn, `COc1cccc(CNC(=O)Cn2c(Cl)cnc(NCC(F)(F)c3cccc[n+]3[O-])c2=O)c1` yielded a lipophilicity (logP) in series [1] of 1.31. This compound also showed a half-life in series [2] of 2.8 h. In series [6], this compound returned a Cmax of 1220 nM. On Prothrombin, this compound gave a pKi of 8.92. The compound further registered a Concentration in the series listed under Homo sapiens [4] of 0.43 µM. Besides, the Ratio in the series filed under Homo sapiens [5] is 0.71.
